These results are taken from ChEMBL document CHEMBL4038350 (J Med Chem, 2017).

Type in all cases: functional, cell-based
For test [1], the target named is T1, Melanocortin receptor 3 (Mus musculus, UniProt P33033). The test can be described thus: Antagonist activity at mouse melanocortin receptor 3 expressed in HEK293 cells assessed as inhibition of NDP-MSH-induced cAMP accumulation after 2 hrs by AlphaScreen assay. Conditions: read-out: pA2 (converted).
Test [2] has as its target T2, Melanocortin receptor 4 (Mus musculus, UniProt P56450). Briefly: Antagonist activity at mouse melanocortin receptor 4 expressed in HEK293 cells assessed as inhibition of NDP-MSH-induced cAMP accumulation after 2 hrs by AlphaScreen assay. Conditions: read-out: pA2 (converted).
The target in test [3] is Melanocyte-stimulating hormone receptor (Mus musculus) (UniProt Q01727). Briefly: Agonist activity at mouse melanocortin receptor 1 expressed in HEK293 cells assessed as increase in cAMP accumulation at 100 uM after 2 hrs by AlphaScreen assay relative to control. The procedure, abridged: (§1)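 Cyclic peptides were dissolved in DMSO. Receptor-expressing HEK293 cells in IBMX-containing stimulation buffer (pH 7.4) were stimulated for 2 h at room temperature. cAMP was then detected by competitive AlphaScreen after a 2 h lysis/bead step. […] Values come from at least three independent experiments.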
Sequence of Melanocyte-stimulating hormone receptor (Mus musculus) (Q01727 whole entry, looked up): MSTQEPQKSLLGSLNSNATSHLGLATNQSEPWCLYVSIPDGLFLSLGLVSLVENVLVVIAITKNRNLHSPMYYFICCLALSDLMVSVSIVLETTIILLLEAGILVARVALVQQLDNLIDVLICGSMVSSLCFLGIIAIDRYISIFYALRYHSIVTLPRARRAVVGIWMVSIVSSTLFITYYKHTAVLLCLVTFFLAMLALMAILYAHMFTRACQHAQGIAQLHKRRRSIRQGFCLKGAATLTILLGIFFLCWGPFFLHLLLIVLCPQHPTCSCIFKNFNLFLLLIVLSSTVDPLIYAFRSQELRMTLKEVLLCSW
In general terms: cAMP levels reflect the balance of adenylyl cyclase and phosphodiesterase activity.

Test [4] addresses Melanocortin receptor 3 (Mus musculus) (UniProt P33033). The test can be described thus: Agonist activity at mouse melanocortin receptor 3 expressed in HEK293 cells assessed as increase in cAMP accumulation at 100 uM after 2 hrs by AlphaScreen assay relative to control. Put shortly:
as §1

The target in test [5] is Melanocortin receptor 4 (Mus musculus) (UniProt P56450). Briefly: Agonist activity at mouse melanocortin receptor 4 expressed in HEK293 cells assessed as increase in cAMP accumulation at 100 uM after 2 hrs by AlphaScreen assay. The procedure, abridged:
as §1

Test [6] concerns the target Melanocortin receptor 5 (Mus musculus) (UniProt P41149). The test can be described thus: Agonist activity at mouse melanocortin receptor 5 expressed in HEK293 cells assessed as increase in cAMP accumulation at 100 uM after 2 hrs by AlphaScreen assay relative to control. Put shortly: as §1
In test [7] the target is Melanocyte-stimulating hormone receptor (Mus musculus, UniProt Q01727). The test can be described thus: Agonist activity at mouse melanocortin receptor 1 expressed in HEK293 cells assessed as increase in cAMP accumulation after 2 hrs by AlphaScreen assay. The procedure, abridged:
(§2)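 Donor beads and biotin-cAMP in lysis buffer followed for 2 h. The AlphaScreen signal was read. EC50 came from nonlinear least-squares fits, duplicates, at least three independent experiments.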

For test [8], the target named is T1, Melanocortin receptor 3. Briefly: Agonist activity at mouse melanocortin receptor 3 expressed in HEK293 cells assessed as increase in cAMP accumulation after 2 hrs by AlphaScreen assay.
Test [9] addresses T2, Melanocortin receptor 4. Briefly: Agonist activity at mouse melanocortin receptor 4 expressed in HEK293 cells assessed as increase in cAMP accumulation after 2 hrs by AlphaScreen assay.
The target of test [10] is Melanocortin receptor 5 (Mus musculus) (UniProt P41149). The test can be described thus: Inverse agonist activity at mouse melanocortin receptor 5 expressed in HEK293 cells assessed as decrease in cAMP accumulation at 100 uM after 2 hrs by AlphaScreen assay relative to control. Also on record: scale not given: the % may be the effect or the level left. The procedure, abridged:
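Each replicate was normalized to its own signal at 10−10 M (basal). Where no plateau appeared, inverse agonism was reported as percent decrease from basal at 100 μM. Values are from three independent experiments.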

For test [11] the target is unchanged. The test can be described thus: Inverse agonist activity at mouse melanocortin receptor 5 expressed in HEK293 cells assessed as decrease in cAMP accumulation at 110 nM after 2 hrs by AlphaScreen assay relative to control. Also on record: scale not given: the % may be the effect or the level left. The procedure, abridged: (§3)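 In mouse MC5R-HEK293 cells, cAMP was measured by AlphaScreen after 2 h peptide exposure (10−4 to 10−13 M) at room temperature. Each replicate was normalized to its signal at 10−10 M. For sigmoidal curves, percent inverse agonism was the change from basal to the high-concentration plateau. Apparent potency was taken as the curve inflection point. Three independent experiments were run.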

Test [12] concerns the target Melanocortin receptor 5 (Mus musculus, UniProt P41149). Briefly: Agonist activity at mouse melanocortin receptor 5 expressed in HEK293 cells assessed as increase in cAMP accumulation after 2 hrs by AlphaScreen assay. Put shortly: as §2
The target in test [13] is Melanocortin receptor 5 (Mus musculus) (UniProt P41149). The test can be described thus: Inverse agonist activity at mouse melanocortin receptor 5 expressed in HEK293 cells assessed as decrease in cAMP accumulation at 10 nM after 2 hrs by AlphaScreen assay relative to control. Details: scale not given: the % may be the effect or the level left. The procedure, abridged: as §3
Sequence of Melanocortin receptor 5 (Mus musculus) (P41149 whole entry): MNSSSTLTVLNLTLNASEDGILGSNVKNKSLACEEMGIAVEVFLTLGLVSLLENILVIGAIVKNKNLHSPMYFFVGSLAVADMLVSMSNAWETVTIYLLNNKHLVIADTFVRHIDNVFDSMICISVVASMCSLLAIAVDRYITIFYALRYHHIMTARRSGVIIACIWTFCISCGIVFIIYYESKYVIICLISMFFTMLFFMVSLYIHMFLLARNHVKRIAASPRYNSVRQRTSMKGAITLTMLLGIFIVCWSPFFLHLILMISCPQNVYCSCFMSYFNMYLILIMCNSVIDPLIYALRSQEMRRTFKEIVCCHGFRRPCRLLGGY

Test [14] has the same target. Briefly: Inverse agonist activity at mouse melanocortin receptor 5 expressed in HEK293 cells assessed as decrease in cAMP accumulation at 510 nM after 2 hrs by AlphaScreen assay relative to control. Also on record: scale not given: the % may be the effect or the level left. Put shortly: as §3

Non-standard residues stand in square brackets, D forms with d. Residues, ends and D or L forms follow the SMILES beside them.

T2 sequence (P56450 whole entry): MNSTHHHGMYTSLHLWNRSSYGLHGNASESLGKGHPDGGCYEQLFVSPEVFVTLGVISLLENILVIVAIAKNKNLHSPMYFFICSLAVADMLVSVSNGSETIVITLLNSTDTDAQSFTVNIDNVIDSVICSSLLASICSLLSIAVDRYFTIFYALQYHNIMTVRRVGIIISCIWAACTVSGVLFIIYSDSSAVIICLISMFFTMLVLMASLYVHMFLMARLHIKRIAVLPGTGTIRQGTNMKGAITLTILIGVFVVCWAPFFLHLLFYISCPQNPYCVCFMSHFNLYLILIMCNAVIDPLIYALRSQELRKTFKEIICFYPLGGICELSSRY
Sequence of Melanocyte-stimulating hormone receptor (Q01727 whole entry): as the sequence (Q01727 whole entry, looked up) above
Sequence of Melanocortin receptor 5 (P41149 whole entry): as the sequence (P41149 whole entry) above
T1 sequence (P33033 whole entry): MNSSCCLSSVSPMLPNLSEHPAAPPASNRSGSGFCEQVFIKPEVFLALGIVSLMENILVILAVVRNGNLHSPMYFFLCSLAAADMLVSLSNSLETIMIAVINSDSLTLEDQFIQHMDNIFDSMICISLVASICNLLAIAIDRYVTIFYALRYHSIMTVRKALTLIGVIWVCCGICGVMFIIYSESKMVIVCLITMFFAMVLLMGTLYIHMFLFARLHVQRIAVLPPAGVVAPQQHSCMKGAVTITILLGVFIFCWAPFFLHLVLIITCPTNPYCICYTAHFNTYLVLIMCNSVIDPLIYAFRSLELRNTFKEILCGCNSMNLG
Sequence of Melanocortin receptor 3 (Mus musculus) (P33033 whole entry): as above
Sequence of Melanocortin receptor 4 (Mus musculus) (P56450 whole entry): as the sequence (P56450 whole entry) above

On to `N=C(N)NCCC[C@@H]1NC(=O)[C@@H]2CCCN2C(=O)[C@H]2CCCN2C(=O)[C@H](Cc2ccccc2)NC(=O)[C@H](Cc2ccccc2)NC(=O)[C@H](CC(N)=O)NC(=O)[C@H](Cc2ccccc2)NC(=O)[C@H](Cc2ccccc2)NC1=O`, for which the Kb is 1.91 µM in test [1] and 1.95 µM in test [2]. In addition, the Activity was determined as 70% in [3], 35% in test [4], 35% in [5] and 25% in [6].
The EC50 is the concentration giving half of the maximal effect. Take `C[C@@H]1NC(=O)[C@H](CC(=O)O)NC(=O)[C@H](Cc2ccccc2)NC(=O)[C@H](Cc2ccccc2)NC(=O)[C@H](CCCNC(=N)N)NC(=O)[C@@H]2CCCN2C(=O)[C@H]2CCCN2C(=O)[C@H](Cc2ccccc2)NC1=O`: the figures for the Kb in test [1] and in test [2] were > 3.16 µM and 0.162 µM, respectively. The EC50 in [7], in test [8] and in test [9] was > 100 µM in each case. The Activity in [10] was determined as 25%.
As for `C[C@@H]1NC(=O)[C@H](CC(N)=O)NC(=O)[C@H](Cc2ccccc2)NC(=O)[C@H](Cc2ccccc2)NC(=O)[C@H](CCCNC(=N)N)NC(=O)[C@@H]2CCCN2C(=O)[C@H]2CCCN2C(=O)[C@H](C)NC1=O` (cyclo(RFFNAA[dP]P)), the values for the Kb in test [1] and in [2] were 0.794 µM and 0.00692 µM, respectively. The EC50 in test [7], in [8] and in test [9] was > 100 µM in each case. Moreover, the Activity in test [10] stood at 25%.
Regarding `C[C@@H]1NC(=O)[C@@H](CN)NC(=O)[C@H](Cc2ccccc2)NC(=O)[C@H](Cc2ccccc2)NC(=O)[C@H](CCCNC(=N)N)NC(=O)[C@@H]2CCCN2C(=O)[C@H]2CCCN2C(=O)[C@H](Cc2ccccc2)NC1=O`, the Kb in test [1] was 0.2 µM. In addition, the EC50 in test [7] and in [8] was > 100 µM throughout. The Activity in test [11] came out at 10%.
For `C[C@@H]1NC(=O)[C@H](Cc2ccccc2)NC(=O)[C@H](Cc2ccccc2)NC(=O)[C@H](Cc2ccccc2)NC(=O)[C@H](CCCNC(=N)N)NC(=O)[C@@H]2CCCN2C(=O)[C@H]2CCCN2C(=O)[C@H](Cc2ccccc2)NC1=O`, the values for the Kb in test [1] and in test [2] were > 3.16 µM and 0.234 µM, respectively. The EC50 in test [7], in test [8], in [9] and in [12] was > 100 µM throughout.
On to `C[C@@H]1NC(=O)[C@H](Cc2c[nH]cn2)NC(=O)[C@H](Cc2ccccc2)NC(=O)[C@H](Cc2ccccc2)NC(=O)[C@H](CCCNC(=N)N)NC(=O)[C@@H]2CCCN2C(=O)[C@H]2CCCN2C(=O)[C@H](Cc2ccccc2)NC1=O`, for which the Kb in test [1] was 0.347 µM. Further, the EC50 in test [7], in test [8] and in test [9] was > 100 µM in each case. For the same compound, the Activity in test [13] turned out to be 15%.
`N=C(N)NCCC[C@@H]1NC(=O)[C@@H]2CCCN2C(=O)[C@H]2CCCN2C(=O)[C@H](Cc2ccccc2)NC(=O)[C@H](CCCCN)NC(=O)[C@H](CC(N)=O)NC(=O)[C@H](Cc2ccccc2)NC(=O)[C@H](Cc2ccccc2)NC1=O`: the results for the Kb in [1] and in [2] were > 3.16 µM and 0.776 µM, respectively. Also, in [9], the EC50 is > 100 µM. Also, the Activity worked out at 60% in test [3], 45% in test [4] and 45% in test [6].
As to `CCCC[C@@H]1NC(=O)[C@H](Cc2ccccc2)NC(=O)[C@H](Cc2ccccc2)NC(=O)[C@H](CCCNC(=N)N)NC(=O)[C@@H]2CCCN2C(=O)[C@H]2CCCN2C(=O)[C@H](Cc2ccccc2)NC(=O)[C@H](C)NC1=O`, the Kb in [1] was > 3.16 µM; in test [2] it was 0.126 µM. Also, the EC50 in test [7], in [8], in test [9] and in test [12] was > 100 µM each time.
Take `N=C(N)NCCC[C@@H]1NC(=O)[C@@H]2CCCN2C(=O)[C@H]2CCCN2C(=O)[C@H](Cc2ccccc2)NC(=O)[C@H](CCC(=O)O)NC(=O)[C@H](CC(N)=O)NC(=O)[C@H](Cc2ccccc2)NC(=O)[C@H](Cc2ccccc2)NC1=O` (cyclo(RFFNEF[dP]P)): the Kb in test [1] and in test [2] was > 3.16 µM each time. Also, the EC50 in [8], in test [9] and in test [12] was > 100 µM each time. Further, the Activity in test [3] stood at 60%.
Take `N=C(N)NCCC[C@@H]1NC(=O)[C@@H]2CCCN2C(=O)[C@H]2CCCN2C(=O)[C@H](Cc2ccccc2)NC(=O)[C@H](CO)NC(=O)[C@H](CC(N)=O)NC(=O)[C@H](Cc2ccccc2)NC(=O)[C@H](Cc2ccccc2)NC1=O` (cyclo(RFFNSF[dP]P)): the Kb in test [1] was 0.631 µM; in [2], 0.00631 µM. In addition, the EC50 in test [7], in test [8] and in test [9] was > 100 µM throughout. For the same compound, in test [10], the Activity amounted to 30%.
On to `CC[C@@H]1NC(=O)[C@H](Cc2ccccc2)NC(=O)[C@H](Cc2ccccc2)NC(=O)[C@H](CCCNC(=N)N)NC(=O)[C@@H]2CCCN2C(=O)[C@H]2CCCN2C(=O)[C@H](Cc2ccccc2)NC(=O)[C@H](C)NC1=O`, for which the EC50 in test [7] and in [9] was > 100 µM throughout.
In the case of `CC(C)C[C@@H]1NC(=O)[C@H](Cc2ccccc2)NC(=O)[C@H](Cc2ccccc2)NC(=O)[C@H](CCCNC(=N)N)NC(=O)[C@@H]2CCCN2C(=O)[C@H]2CCCN2C(=O)[C@H](Cc2ccccc2)NC(=O)[C@H](C)NC1=O` (cyclo(RFFLAF[dP]P)), the Kb was 2 µM in [1] and 0.0457 µM in test [2]. For the same compound, the EC50 in test [7], in test [8] and in test [9] was > 100 µM each time. Besides, the Activity in test [11] was found to be 20%.
Take `N=C(N)NCCC[C@@H]1NC(=O)[C@@H]2CCCN2C(=O)[C@H]2CCCN2C(=O)[C@H](Cc2ccccc2)NC(=O)[C@H](CC(=O)O)NC(=O)[C@H](CC(N)=O)NC(=O)[C@H](Cc2ccccc2)NC(=O)[C@H](Cc2ccccc2)NC1=O` (cyclo(RFFNDF[dP]P)): the Kb in [1] and in [2] was > 3.16 µM each time. For the same compound, the EC50 in [8] and in test [9] was > 100 µM throughout. The Activity is 65% in test [3] and 25% in test [10].
Consider `CC(C)[C@@H]1NC(=O)[C@H](Cc2ccccc2)NC(=O)[C@H](Cc2ccccc2)NC(=O)[C@H](CCCNC(=N)N)NC(=O)[C@@H]2CCCN2C(=O)[C@H]2CCCN2C(=O)[C@H](Cc2ccccc2)NC(=O)[C@H](C)NC1=O`, for which the Kb in test [1] is > 3.16 µM; in [2], 1.26 µM. Further, the EC50 in [8] and in test [9] was > 100 µM in each case. The Activity in test [3] was 55%; in [14], 25%.
`N=C(N)NCCC[C@@H]1NC(=O)[C@@H]2CCCN2C(=O)[C@H]2CCCN2C(=O)[C@H](Cc2ccccc2)NC(=O)CNC(=O)[C@H](CC(N)=O)NC(=O)[C@H](Cc2ccccc2)NC(=O)[C@H](Cc2ccccc2)NC1=O` (cyclo(RFFNGF[dP]P)): the Kb in test [1] was > 3.16 µM; in test [2], 0.794 µM. In addition, the EC50 in test [7], in [8] and in test [9] was > 100 µM in each case. Also, the Activity in test [10] worked out at 35%.
With `CC(C)C[C@@H]1NC(=O)[C@H](CC(N)=O)NC(=O)[C@H](Cc2ccccc2)NC(=O)[C@H](Cc2ccccc2)NC(=O)[C@H](CCCNC(=N)N)NC(=O)[C@@H]2CCCN2C(=O)[C@H]2CCCN2C(=O)[C@H](Cc2ccccc2)NC1=O`, the Kb in test [1] was > 3.16 µM; in [2] it was 0.661 µM. For the same compound, in test [12], the EC50 is > 100 µM. In addition, the Activity in [3] was found to be 80%; in [4] it was 25%; in test [5], 25%.
